Data: ChEMBL document CHEMBL1124734, “Chalcogenapyrylium dyes as photochemotherapeutic agents. 2. Tumor uptake, mitochondrial targeting, and singlet-oxygen-induced inhibition of cytochrome c oxidase” (J Med Chem, 1990)

Columns and labels:
[1] = Partition coefficient (logP); format: physicochemical; conditions: octanol/water
How it was run: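 Partitioning measured between n-octanol and water.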

[2] = Ability to inhibit the Mitochondrial cytochrome c Oxidase in isolated mitochondrial suspensions from R3230AC rat mammary adenocarcinomas; parameters: concentration or dose not given beside the values; conditions: concentration not given here
How it was run: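 Mitochondria isolated from subcutaneously transplanted R3230AC tumors in female Fischer 344 rats and stored at -70 °C. They were diluted in sucrose/KCl buffer (pH 7.4) to give a 0.45-0.60/min absorbance change of cytochrome c at 550 nm. Dye (10 μM) was added for 5 min in the dark at room temperature, then mitochondria were pelleted and resuspended. Samples were matched by absorbance (~1.5 OD) and irradiated with 375–800 nm light. The initial inhibition rate was taken over the first 5 min of exposure.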

Row | Structure (SMILES) | logP [1] | inhibition [2]
1 | CC(C)(C)C1=CC(=C/C=C/c2cc(C(C)(C)C)[se+]c(C(C)(C)C)c2)C=C(C(C)(C)C)S1 | 2.39 | 4.05%
2 | CC(C)(C)C1=CC(=C/C=C/c2cc(C(C)(C)C)[te+]c(C(C)(C)C)c2)C=C(C(C)(C)C)[Te]1 | 2.02 | –
3 | CC(C)(C)C1=CC(=C/C=C/c2cc(C(C)(C)C)[s+]c(C(C)(C)C)c2)C=C(C(C)(C)C)S1 | 1.97 | 0.045%
4 | CC(C)(C)C1=CC(=C/C=C/c2cc(C(C)(C)C)[o+]c(C(C)(C)C)c2)C=C(C(C)(C)C)O1 | 2.51 | 0%
5 | CC(C)(C)C1=CC(=C/C=C/c2cc(C(C)(C)C)[s+]c(C(C)(C)C)c2)C=C(C(C)(C)C)O1 | – | 0.03%
6 | CC(C)(C)C1=CC(=C/C=C/c2cc(C(C)(C)C)[se+]c(C(C)(C)C)c2)C=C(C(C)(C)C)O1 | – | 2.55%
7 | CC(C)(C)C1=CC(=C/C=C/c2cc(C(C)(C)C)[te+]c(C(C)(C)C)c2)C=C(C(C)(C)C)O1 | 2.41 | 10.9%
8 | CC(C)(C)C1=CC(=C/C=C/c2cc(C(C)(C)C)[te+]c(C(C)(C)C)c2)C=C(C(C)(C)C)[Se]1 | 2.41 | 3%
9 | CC(C)(C)C1=CC(=C/C=C/c2cc(C(C)(C)C)[se+]c(C(C)(C)C)c2)C=C(C(C)(C)C)[Se]1 | 1.92 | 4.2%
